Laboratory results taken from ChEMBL document CHEMBL3779882, “The cysteine releasing pattern of some antioxidant thiazolidine-4-carboxylic acids” (Eur J Med Chem, 2016).

Legend:
Type in all cases: physicochemical
[1] = Antioxidant activity assessed as DPPH free radical scavenging activity treated with 5% DMSO after 50 mins
Method in brief: (§1)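 Samples serially diluted from 6.75 μM to 1000 μM; BHT reference at 125–2000 μM. Sample added to 0.1 mM DPPH solution in 1:5 volume ratio. Kept in the dark at RT for 50 min, then absorbance read at 517 nm. Triplicates. Scavenging % = [1−(A_average−A_blank)/(A_control−A_blank)]×100. IC50 reported in μM as the level scavenging 50% of radical.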

[2] = Antioxidant activity assessed as cupric ion reducing activity treated with 5% DMSO measured as ratio of sample to trolox molar extinction coefficient after 20 mins by CUPRAC assay
Method in brief: (§2)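 Reagents prepared separately: 10 mM CuSO4, 7.5 mM neocuproine and 1 M ammonium acetate buffer pH 7.0. Samples serially diluted from 6.75 μM to 1000 μM; Trolox reference at 10–70 μM. Each concentration run in triplicate. Incubated at 50°C for 20 min, then absorbance read at 450 nm for Cu(I)-neocuproine. TEAC = ε_sample/ε_Trolox.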

[3] = Antioxidant activity assessed as cupric ion reducing activity treated with MeOH solution measured as ratio of sample to trolox molar extinction coefficient after 20 mins by CUPRAC assay; method in brief: as §2
[4] = Chemical stability in MeOH solution assessed as compound remaining at 20 uM after 50 mins by HPLC analysis
Method in brief: (§3)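 Ring opening followed by reversed-phase HPLC-DAD on a C18 column (4.6 × 250 mm). Mobile phase water:acetonitrile 30:70 at 0.5 ml/min, 25°C. Detection at 254 nm, 5 μL injections. Cysteine release tracked from the peak of the aldehyde freed by ring cleavage. Injections made right after dissolution and again after 50 min.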

[5] = Chemical stability in 5% aqueous DMSO assessed as compound remaining at 20 uM after 20 mins by HPLC analysis; conditions: read-out: Stability
[6] = Chemical stability in 0.1 M phosphoric acid at pH 2 assessed as compound remaining at 20 uM after 20 mins by HPLC analysis; conditions: read-out: Stability
[7] = Chemical stability in 0.1 M phosphoric acid at pH 2 assessed as compound remaining at 20 uM after 50 mins by HPLC analysis; conditions: read-out: Stability; method in brief: as §3
[8] = Chemical stability in 5% aqueous DMSO assessed as compound remaining at 20 uM measured immediately post treatment by HPLC analysis; conditions: read-out: Stability; method in brief: as §3
[9] = Chemical stability in 5% aqueous DMSO assessed as compound remaining at 20 uM after 50 mins by HPLC analysis; conditions: read-out: Stability; method in brief: as §3
[10] = Chemical stability in PBS buffer assessed as compound remaining at 20 uM measured immediately post treatment by HPLC analysis; conditions: read-out: Stability; method in brief: as §3
[11] = Antioxidant activity assessed as DPPH free radical scavenging activity treated with methanol after 50 mins; method in brief: as §1
[12] = Chemical stability in MeOH solution assessed as compound remaining at 20 uM after 20 mins by HPLC analysis
[13] = Chemical stability in PBS buffer assessed as compound remaining at 20 uM after 50 mins by HPLC analysis; conditions: read-out: Stability; method in brief: as §3
[14] = Chemical stability in PBS buffer assessed as compound remaining at 20 uM after 20 mins by HPLC analysis; conditions: read-out: Stability
[15] = Chemical stability in MeOH solution assessed as compound remaining at 20 uM measured immediately post treatment by HPLC analysis; conditions: read-out: Stability; method in brief: as §3
[16] = Chemical stability in 0.1 M phosphoric acid at pH 2 assessed as compound remaining at 20 uM measured immediately post treatment by HPLC analysis; conditions: read-out: Stability; method in brief: as §3

O=C(O)[C@@H]1CSC(c2ccc([N+](=O)[O-])cc2)N1 (mixture of isomers)
IC50 [1]: ND(Insoluble)
Ratio [2]: ND(Insoluble)
Ratio [3]: 0.74

O=C(O)[C@@H]1CSC(c2c(F)cccc2F)N1 (mixture of isomers)
Stability [4]: 98.2%
IC50 ([1]; read-out: IC50): 38.3 µM
remaining at 20 min, 20 µM [5]: 39.2%
remaining at 20 min, 20 µM [6]: 72.3%
remaining at 50 min, 20 µM [7]: 54.8%
Ratio [2]: 1.05
Ratio [3]: 0.83
remaining at 0 min, 20 µM [8]: 53.8%
remaining at 50 min, 20 µM [9]: 38.2%
remaining at 0 min, 20 µM [10]: 79.4%
IC50 [11]: 343 µM
Stability [12]: 99.4%
remaining at 50 min, 20 µM [13]: 46.9%
remaining at 20 min, 20 µM [14]: 61.1%
remaining at 0 min, 20 µM [15]: 100%
remaining at 0 min, 20 µM [16]: 96.2%

COc1ccccc1C1N[C@H](C(=O)O)CS1 (mixture of isomers)
Stability [4]: 97.3%
IC50 ([1]; read-out: IC50): 29.5 µM
remaining at 20 min, 20 µM [5]: 43.9%
remaining at 20 min, 20 µM [6]: 78.9%
remaining at 50 min, 20 µM [7]: 67.6%
Ratio [2]: 0.79
Ratio [3]: 0.96
remaining at 0 min, 20 µM [8]: 82.8%
remaining at 50 min, 20 µM [9]: 26.8%
remaining at 0 min, 20 µM [10]: 82.5%
IC50 [11]: 343 µM
Stability [12]: 98.6%
remaining at 50 min, 20 µM [13]: 21%
remaining at 20 min, 20 µM [14]: 34%
remaining at 0 min, 20 µM [15]: 100%
remaining at 0 min, 20 µM [16]: 92.9%

O=C(O)[C@@H]1CSC(c2cccc(Cl)c2)N1 (mixture of isomers)
IC50 [1]: ND(Insoluble)
Ratio [2]: ND(Insoluble)
Ratio [3]: 1.5

N#Cc1ccccc1C1N[C@H](C(=O)O)CS1 (mixture of isomers)
IC50 ([1]; read-out: IC50): > 1000 µM
Ratio [2]: ND(Insoluble)
Ratio [3]: ND(Insoluble)
IC50 [11]: > 1000 µM

O=C(O)[C@@H]1CSC(c2cccc(Cl)c2Cl)N1 (mixture of isomers)
Stability [4]: 38.2%
IC50 ([1]; read-out: IC50): 61.7 µM
remaining at 20 min, 20 µM [5]: 16.6%
remaining at 20 min, 20 µM [6]: 17.5%
remaining at 50 min, 20 µM [7]: 14.2%
Ratio [2]: 0.99
Ratio [3]: 0.93
remaining at 0 min, 20 µM [8]: 17.8%
remaining at 50 min, 20 µM [9]: 15.7%
remaining at 0 min, 20 µM [10]: 15.3%
IC50 [11]: 46.2 µM
Stability [12]: 25.2%
remaining at 50 min, 20 µM [13]: 17.9%
remaining at 20 min, 20 µM [14]: 17.4%
remaining at 0 min, 20 µM [15]: 15.5%
remaining at 0 min, 20 µM [16]: 21.7%

N[C@@H](CS)C(=O)O [CYSTEINE]
IC50 ([1]; read-out: IC50): 18.4 µM
Ratio [2]: 0.49
Ratio [3]: 0.63
IC50 [11]: 19.2 µM

O=C(O)[C@@H]1CSC(c2ccccc2)N1 (mixture of isomers)
Stability [4]: 95.4%
IC50 ([1]; read-out: IC50): 45.2 µM
remaining at 20 min, 20 µM [5]: 27.8%
remaining at 20 min, 20 µM [6]: 62.4%
remaining at 50 min, 20 µM [7]: 49.9%
Ratio [2]: 0.99
Ratio [3]: 1.54
remaining at 0 min, 20 µM [8]: 76.3%
remaining at 50 min, 20 µM [9]: 13.8%
remaining at 0 min, 20 µM [10]: 78.4%
IC50 [11]: 844 µM
Stability [12]: 95.7%
remaining at 50 min, 20 µM [13]: 13.8%
remaining at 20 min, 20 µM [14]: 27.8%
remaining at 0 min, 20 µM [15]: 96.1%
remaining at 0 min, 20 µM [16]: 85%

COc1ccc(C2N[C@H](C(=O)O)CS2)cc1 (mixture of isomers)
IC50 [1]: ND(Insoluble)
Ratio [2]: ND(Insoluble)
Ratio [3]: ND(Insoluble)

Cc1cc(C(C)(C)C)c(O)c(C(C)(C)C)c1 [BUTYLATED HYDROXYTOLUENE]
IC50 [1]: ND(Insoluble)
IC50 [11]: 517 µM

O=C(O)[C@@H]1CSC(c2ccccc2Br)N1 (mixture of isomers)
Stability [4]: 75.6%
IC50 ([1]; read-out: IC50): 37.7 µM
remaining at 20 min, 20 µM [5]: 16.2%
remaining at 20 min, 20 µM [6]: 11.5%
remaining at 50 min, 20 µM [7]: 9.5%
Ratio [2]: 1
Ratio [3]: 0.8
remaining at 0 min, 20 µM [8]: 19%
remaining at 50 min, 20 µM [9]: 14.3%
remaining at 0 min, 20 µM [10]: 11.6%
IC50 [11]: 39.1 µM
Stability [12]: 74%
remaining at 50 min, 20 µM [13]: 18.5%
remaining at 20 min, 20 µM [14]: 16.3%
remaining at 0 min, 20 µM [15]: 70.5%
remaining at 0 min, 20 µM [16]: 14.1%

Cc1ccc(C2N[C@H](C(=O)O)CS2)cc1 (mixture of isomers)
IC50 [1]: ND(Insoluble)
Ratio [2]: ND(Insoluble)
Ratio [3]: 1.22

O=C(O)[C@@H]1CSC(c2ccc(Cl)cc2)N1 (mixture of isomers)
IC50 [1]: ND(Insoluble)
Ratio [2]: ND(Insoluble)
Ratio [3]: 1.52

Cc1ccccc1C1N[C@H](C(=O)O)CS1 (mixture of isomers)
Stability [4]: 4.2%
IC50 ([1]; read-out: IC50): 39 µM
remaining at 20 min, 20 µM [5]: 5.9%
remaining at 20 min, 20 µM [6]: 11.3%
remaining at 50 min, 20 µM [7]: 10.1%
Ratio [2]: 0.75
Ratio [3]: 0.57
remaining at 0 min, 20 µM [8]: 6.8%
remaining at 50 min, 20 µM [9]: 5.6%
remaining at 0 min, 20 µM [10]: 15.2%
IC50 [11]: 46.1 µM
Stability [12]: 4.1%
remaining at 50 min, 20 µM [13]: 8.9%
remaining at 20 min, 20 µM [14]: 11.3%
remaining at 0 min, 20 µM [15]: 4%
remaining at 0 min, 20 µM [16]: 12.9%

O=C(O)[C@@H]1CSC(c2cccc(F)c2F)N1 (mixture of isomers)
Stability [4]: 98.8%
IC50 ([1]; read-out: IC50): 46.8 µM
remaining at 20 min, 20 µM [5]: 50%
remaining at 20 min, 20 µM [6]: 64.6%
remaining at 50 min, 20 µM [7]: 43.5%
Ratio [2]: 0.84
Ratio [3]: 0.83
remaining at 0 min, 20 µM [8]: 83.7%
remaining at 50 min, 20 µM [9]: 28.7%
remaining at 0 min, 20 µM [10]: 92.7%
IC50 [11]: > 1000 µM
Stability [12]: 100%
remaining at 50 min, 20 µM [13]: 50.1%
remaining at 20 min, 20 µM [14]: 69.3%
remaining at 0 min, 20 µM [15]: 100%
remaining at 0 min, 20 µM [16]: 87.3%
